According to ChEMBL document CHEMBL1212710, “A small molecule that binds Hedgehog and blocks its signaling in human cells” (Nat Chem Biol, 2009):
Blank lines part the entries; values can stand above or below the compound they belong to. Active and inactive are the calls of the source. The calls are words filed in the database; no cut-off is given here.

Columns and labels:
Sonic hedgehog protein [1] = target: T1, Sonic hedgehog protein (Homo sapiens, UniProt Q15465); assay: Binding affinity to N-terminal Shh by surface plasmon resonance assay
How it was run: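 SPR (Biacore T100) at 25 °C; ShhN amine-coupled to CM4 chip at 10 µg/mL in 10 mM sodium acetate pH 5.5 (1000–1200 RU), underivatized reference surface. Running/sample buffer 0.01 M HEPES pH 7.4, 0.15 M NaCl, 0.05% P20, 5% DMSO; compounds serially diluted 0.78–25 µM, 2 min injections at 80 µL/min; double referencing plus DMSO solvent correction.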

[2] = target: Sonic hedgehog protein (Mus musculus) (UniProt Q62226); assay: Inhibition of N-palmitoylated Shh in mouse Shh Light2 cells after 30 hrs by firefly luciferase reporter gene assay; format: functional, cell-based; conditions: Shh Light II
How it was run: (§1)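 Shh-LIGHT2 (NIH3T3 with Gli-luciferase) cultured in DMEM/10% calf serum with G-418 and Zeocin, grown to confluence (~5–7 days); compounds added in DMEM with 0.5% calf serum, 30 h at 37 °C; pathway activity read as luminescence with Bright-Glo reagent.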

[3] = Cytotoxicity against mouse Shh Light2 cells assessed as cell viability; format: cell-based; conditions: shh light ii
How it was run: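 Shh-LIGHT2 (NIH3T3 with Gli-luciferase) grown in DMEM/10% calf serum with G-418 and Zeocin, plated and grown to confluence (~5–7 days); treated in DMEM with 0.5% calf serum for 30 h at 37 °C; viability read by CellTiter-Glo luminescence after 10 min at room temperature.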

[4] = target: Sonic hedgehog protein (Mus musculus) (UniProt Q62226); assay: Inhibition of N-palmitoylated Shh in mouse Shh Light2 cells at 6.25 uM after 30 hrs by firefly luciferase reporter gene assay; format: functional, cell-based; conditions: Shh Light II
How it was run: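 Shh-LIGHT2 (NIH3T3 carrying Gli-luciferase reporter) grown to confluence over about 5-7 days in DMEM, 10% calf serum, G-418 and Zeocin at 37 °C. Treated in DMEM with 0.5% calf serum for 30 h. Readout by luminescence with Bright-Glo. Parallel identically treated wells read with CellTiter-Glo after 10 min at room temperature.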

[5] = target: Sonic hedgehog protein (Mus musculus) (UniProt Q62226); assay: Inhibition of Shh in MEF deficient in ptch1 gene assessed as beta-galactosidase activity at 6.6 uM after 30 hrs by luminometry
[6] = target: Sonic hedgehog protein (Mus musculus) (UniProt Q62226); assay: Inhibition of N-palmitoylated Shh in mouse Shh Light2 cells at > 30 uM after 30 hrs by firefly luciferase reporter gene assay; format: functional, cell-based; conditions: Shh Light II; how it was run: as §1
[7] = target: Sonic hedgehog protein (Mus musculus) (UniProt Q62226); assay: Inhibition of N-palmitoylated Shh in mouse Shh Light2 cells at 6.3 to 50 uM after 30 hrs by firefly luciferase reporter assay in presence of 3.6 uM Smo agonist purmorphamine; format: functional, cell-based; conditions: Shh Light II; how it was run: as §1
[8] = target: Sonic hedgehog protein (Mus musculus) (UniProt Q62226); assay: Inhibition of N-palmitoylated Shh in mouse Shh Light2 cells at 6.3 to 50 uM after 30 hrs by firefly luciferase reporter assay in presence of 100 nM Smo agonist SAG; format: functional, cell-based; conditions: Shh Light II; how it was run: as §1
[9] = target: Sonic hedgehog protein (Mus musculus) (UniProt Q62226); assay: Inhibition of N-terminal Shh-induced differentiation in mouse C3H10T1/2 cells assessed as inhibition of alkaline phosphatase induction; format: cell-based; conditions: C3H 10T1/2
[10] = target: Sonic hedgehog protein (Mus musculus) (UniProt Q62226); assay: Inhibition of N-terminal Shh-induced differentiation in mouse C3H10T1/2 cells assessed as inhibition of alkaline phosphatase induction in presence of 3.6 uM purmorphamine; format: cell-based; conditions: C3H 10T1/2
Sonic hedgehog protein [11] = target: T1, Sonic hedgehog protein; assay: Inhibition of N-terminal N-palmitoylated Shh-mediated Gli2 transcription in human keratinocytes at 100 uM after 30 hrs by real-time quantitative PCR analysis; format: cell-based
Sonic hedgehog protein [12] = target: T1, Sonic hedgehog protein; assay: Inhibition of N-terminal N-palmitoylated Shh-mediated Gli1 transcription in human keratinocytes after 30 hrs by real-time quantitative PCR analysis; format: cell-based
Sonic hedgehog protein [13] = target: T1, Sonic hedgehog protein; assay: Inhibition of N-terminal N-palmitoylated Shh-mediated Gli1 transcription in human keratinocytes after 30 hrs by real-time quantitative PCR analysis in presence of 3.6 uM Smo agonist purmorphamine; format: functional, cell-based
Sonic hedgehog protein [14] = target: T1, Sonic hedgehog protein; assay: Inhibition of N-terminal N-palmitoylated Shh-mediated Gli1 transcription in human keratinocytes after 30 hrs by real-time quantitative PCR analysis in presence of 100 nM Smo agonist SAG; format: functional, cell-based
Sonic hedgehog protein [15] = target: T1, Sonic hedgehog protein; assay: Inhibition of N-terminal N-palmitoylated Shh-mediated Gli2 transcription in human keratinocytes after 30 hrs by real-time quantitative PCR analysis in presence of 3.6 uM Smo agonist purmorphamine; format: functional, cell-based
Sonic hedgehog protein [16] = target: T1, Sonic hedgehog protein; assay: Inhibition of N-terminal N-palmitoylated Shh-mediated Gli2 transcription in human keratinocytes after 30 hrs by real-time quantitative PCR analysis in presence of 100 nM Smo agonist SAG; format: functional, cell-based
Sonic hedgehog protein [17] = target: T1, Sonic hedgehog protein; assay: Inhibition of Shh-mediated Gli1 mRNA transcription in human synthetic skin by real-time quantitative PCR analysis
Sonic hedgehog protein [18] = target: T1, Sonic hedgehog protein; assay: Inhibition of Shh-mediated Gli2 mRNA transcription in human synthetic skin by real-time quantitative PCR analysis
[19] = target: Sonic hedgehog protein (Mus musculus) (UniProt Q62226); assay: Inhibition of Shh in MEF deficient in ptch1 gene assessed as beta-galactosidase activity at 1.56 to 25 uM after 30 mins by luminometry; conditions: in the assay text read “30 hrs” for “30 mins”
How it was run: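 Ptc1−/− mouse embryonic fibroblasts carrying β-galactosidase construct, grown in DMEM/10% FBS to confluence (3–4 days, 37 °C); compounds in DMEM/0.5% FBS for 30 h; Beta-Glo reagent added with 30 min gentle agitation at room temperature, then luminescence read.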

[20] = target: Smoothened homolog (Mus musculus) (UniProt P56726); assay: Displacement of BODIPY-cyclopamine from Smo expressed in HEK293T cells after 30 mins; conditions: HEK-293T
Sequence of Smoothened homolog (Mus musculus) (P56726 whole entry, looked up): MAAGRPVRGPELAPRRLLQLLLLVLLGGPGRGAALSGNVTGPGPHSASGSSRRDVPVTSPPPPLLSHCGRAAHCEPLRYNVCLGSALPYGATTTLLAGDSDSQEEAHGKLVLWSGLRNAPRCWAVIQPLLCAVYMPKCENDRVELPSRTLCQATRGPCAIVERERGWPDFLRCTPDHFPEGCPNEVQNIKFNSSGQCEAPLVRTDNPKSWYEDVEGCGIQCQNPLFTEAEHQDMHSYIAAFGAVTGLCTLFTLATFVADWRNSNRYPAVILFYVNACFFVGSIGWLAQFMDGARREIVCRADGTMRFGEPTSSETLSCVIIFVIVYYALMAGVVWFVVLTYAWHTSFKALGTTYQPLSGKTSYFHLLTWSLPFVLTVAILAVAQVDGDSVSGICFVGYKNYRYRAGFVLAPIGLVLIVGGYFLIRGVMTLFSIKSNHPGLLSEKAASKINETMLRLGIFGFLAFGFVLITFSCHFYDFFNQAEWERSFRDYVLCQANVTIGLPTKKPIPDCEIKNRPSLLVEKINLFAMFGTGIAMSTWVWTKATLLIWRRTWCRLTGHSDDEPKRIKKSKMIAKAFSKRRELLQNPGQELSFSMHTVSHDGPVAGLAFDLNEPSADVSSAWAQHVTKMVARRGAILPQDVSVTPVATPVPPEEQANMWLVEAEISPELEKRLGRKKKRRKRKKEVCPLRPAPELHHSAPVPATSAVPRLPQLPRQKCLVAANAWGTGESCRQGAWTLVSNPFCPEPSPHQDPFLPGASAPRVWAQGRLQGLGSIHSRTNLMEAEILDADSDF

T1 sequence (Q15465 24-197 limits assumed): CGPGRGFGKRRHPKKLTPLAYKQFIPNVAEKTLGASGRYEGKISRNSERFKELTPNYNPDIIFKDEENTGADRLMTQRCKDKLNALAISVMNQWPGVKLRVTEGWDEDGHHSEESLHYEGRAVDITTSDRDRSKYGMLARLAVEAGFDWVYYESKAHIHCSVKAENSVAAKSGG

Activity (Sonic hedgehog protein [1]): Dose-dependent effect
inhibition [2]: Active
Compound: C[C@H]1COC(=O)[C@@H](N)CC/C=C/C[C@@H](CC(=O)N(CCO)Cc2ccccc2)C(=O)N1
Activity [3]: Non-toxic

Compound: CC1=C2C[C@H]3[C@@H](CC=C4C[C@@H](O)CC[C@@]43C)[C@@H]2CC[C@]12O[C@@H]1C[C@H](C)CN[C@H]1[C@H]2C
inhibition [4]: Active
inhibition [5]: Active

Kd (Sonic hedgehog protein [1]): 3.1 µM
inhibition [2]: Dose-dependent effect
inhibition [6]: Active
inhibition [7]: Active
inhibition [8]: Active
inhibition [9]: Active
inhibition [10]: inactive
inhibition (Sonic hedgehog protein [11]): Active
inhibition (Sonic hedgehog protein [12]): Active
Activity (Sonic hedgehog protein [13]): inactive
Activity (Sonic hedgehog protein [14]): inactive
Activity (Sonic hedgehog protein [15]): inactive
Activity (Sonic hedgehog protein [16]): inactive
inhibition (Sonic hedgehog protein [17]): Active
inhibition (Sonic hedgehog protein [18]): Active
inhibition [19]: inactive
Activity [20]: inactive
Compound: O=C(C[C@@H]1C/C=C/CCC(=O)O[C@H](c2ccccc2)CNC1=O)NCc1ccc(Cl)cc1 [ROBOTNIKININ]
Activity [3]: Non-toxic
